Laboratory results published in the array DNA melting data of Ke et al. (doi:10.1101/2024.01.08.574731).

Columns and labels:
[1] = folding enthalpy; higher = less favourable; fluorescence melt of hairpins on a sequencing array, two-state fit; conditions: sodium 0.088 M
In short: (§1)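 Library hairpins on a sequenced MiSeq flow cell carried annealed Cy3 and quencher oligos, and their Cy3 fluorescence was imaged in 50 mM Na-HEPES pH 8.0 with 25 mM NaCl, in 2.5 °C steps up to 60 °C. Signals were normalised to Cy3 before quenching and to control constructs. Melting temperature and folding enthalpy were obtained from bootstrapped two-state fits, combined by inverse-variance weighting across four replicates, and the fitted temperatures were then raised by 9.35 °C to match UV melts.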

[2] = melting temperature; fluorescence melt of hairpins on a sequencing array, two-state fit, raised by 9.35 °C to match UV melts; conditions: sodium 0.088 M
In short: as §1

Sequence	folding enthalpy [1] [kcal/mol]	Tm [2] [°C]
GGTGATGGAAACGTCACC (((((.(....).)))))	-49.9	53.5
GGTGATGGAAACGTTACC (((.(.(....).).)))	-19.2	30.4
GGTGCACGAAAGTGAACC (((.(((....))).)))	-35.3	61.4
GGTGCAGGAAACTACACC ((((.((....)).))))	-32.1	43.4
GGTGCAGGAAACTGTACC (((.(((....))).)))	-45.4	52.6
GGTGCCGAAAGGCAAACC ((((((....)))..)))	-14.6	50.9
GGTGCCGAAAGGCACACC ((((((....)))..)))	-6.62	58
GGTGCCGAAAGGCCCACC ((((((....)))..)))	-11.4	50.6
GGTGCCGAAAGGCGTACC ((((((....)))..)))	-15.5	48.5
GGTGCCGGAAACGGTGCC ((..(((....)))..))	-41.5	56.6
GGTGCGACGAAAGTCACC (((..(((....))))))	-16.5	42.5
GGTGCGGCGAAAGCCACC (((..(((....))))))	-14	48.2
GGTGCTCCGAAAGGAACC (((..(((....))))))	-11.3	32.5
GGTGCTGCGAAAGCAACC (((..(((....))))))	-14.4	43.8
GGTGCTGGAAACAACACC ((((.((....)).))))	-37.6	46
GGTGCTGGAAACGGTACC (((.(.(....).).)))	-35.8	41.2
GGTGGACGAAAGTCGACC (((.(((....))).)))	-39.9	57.2
GGTGGAGAAATCCACC ((((((....))))))	-33.1	59.8
GGTGGATCGAAAGATACC (((..(((....))))))	-18.4	35.6
GGTGGCGAAAGCCCAACC ((((((....)))..)))	-14.8	42
GGTGGCGAAAGCCCCACC ((((((....)))..)))	-11.1	49.8
GGTGGCGAAAGCCTGACC ((((((....)))..)))	-14.2	41.9
GGTGGCGGAAACGTCACC ((((.((....)).))))	-48.2	63.3

Sequence	folding enthalpy [1] [kcal/mol]	Tm [2] [°C]
GGTGGCGGAAACGTCGCC ((.(.((....)).).))	-39.9	54.2
GGTGGGACGAAAGTCACC (((..(((....))))))	-14.4	47
GGTGGGCGAAAGCCAACC (((.(((....))).)))	-28.7	64.1
GGTGGGCGAAAGCCACC (((.(((....))))))	-21.3	66.1
GGTGGGGCGAAAGCCACC (((..(((....))))))	-12.3	54.5
GGTGGGGGAAACCCCATC (.(((((....))))).)	-24.2	51.3
GGTGGTCGAAAGACGACC (((.(((....))).)))	-38	56.8
GGTGGTGGAAACACCATC (.(((((....))))).)	-26.2	56.2
GGTGGTGGAAACACCGTC (..((((....))))..)	-22.8	55.5
GGTGTAACGAAAGTTACC (((..(((....))))))	-14.3	42.9
GGTGTACGAAAGTAAACC (((.(((....))).)))	-24.9	48.6
GGTGTACGAAAGTAGACC (((.(((....))).)))	-38.3	52.2
GGTGTAGCGAAAGCTACC (((..(((....))))))	-9.3	49.1
GGTGTAGGAAACCACACC (((((.(....).)))))	-32.9	47.4
GGTGTAGGAAACTACGCC ((.((((....)))).))	-43.2	52.3
GGTGTAGGAAACTATACC (((.(((....))).)))	-32	42.4
GGTGTCGAAAGACAGACC ((((((....)))..)))	-15.1	44
GGTGTCGAAAGACGACC ((((((....))).)))	-19.9	52.6
GGTGTCGAAAGACTCACC ((((((....)))..)))	-17.6	39.1
GGTGTCGGAAACGGCACC ((((.((....)).))))	-46.5	64.7
GGTGTGGGAAACCACATC (.(((((....))))).)	-21.1	51.2
GGTGTGGGAAACCACGCC ((.((((....)))).))	-27.4	60.5
GGTGTGGGAAACCACGTC (..((((....))))..)	-13	39.3

Sequence	folding enthalpy [1] [kcal/mol]	Tm [2] [°C]
GGTGTGGGAAACCATGCC ((..(((....)))..))	-30.7	45.5
GGTGTGGGAAACCGCATC (.((.((....)).)).)	-23.7	41.9
GGTGTTGCGAAAGCAACC (((..(((....))))))	-8.2	49.5
GGTGTTGGAAACAATACC (((.(((....))).)))	-39.7	47.4
GGTGTTGGAAACAGCATC (.((.((....)).)).)	-17.7	46.5
GGTGTTGGAAACGACACC (((((.(....).)))))	-50.3	54.3
GGTTAACCGAAAGGTACC (((..(((....))))))	-17.4	38
GGTTAACGAAAGTTTACC (((.(((....))).)))	-33.3	45.2
GGTTAATCGAAAGATACC (((..(((....))))))	-17.1	29.2
GGTTACCGAAAGGTCACC (((.(((....))).)))	-27.7	49.1
GGTTACGAAAGTAAAACC ((((((....)))..)))	-24.3	36.6
GGTTACGAAAGTAACACC ((((((....)))..)))	-12.7	44.6
GGTTACGAAAGTAGCACC ((((((....)))..)))	-14.5	31.7
GGTTACGGAAACGTAATC (.(((((....))))).)	-30.5	45.5
GGTTAGACGAAAGTCACC (((..(((....))))))	-6.17	27
GGTTAGGCGAAAGCCACC (((..(((....))))))	-12.5	42.9
GGTTAGGGAAACCTGACC (((.(((....))).)))	-33	48
GGTTATACGAAAGTAACC (((..(((....))))))	-14.7	38.1
GGTTCACCGAAAGGTACC (((..(((....))))))	-11.9	32.2
GGTTCACGAAAGTGCACC (((.(((....))).)))	-29.7	50.5
GGTTCACGAAAGTGTACC (((.(((....))).)))	-36.4	52.4
GGTTCAGGAAACCGAACC (((((.(....).)))))	-26.5	47.8
GGTTCAGGAAACTGGACC (((.(((....))).)))	-44.8	50.7

Sequence	folding enthalpy [1] [kcal/mol]	Tm [2] [°C]
GGTTCCCGAAAGGGCACC (((.(((....))).)))	-26.2	51.6
GGTTCCGAAAGGAATACC ((((((....)))..)))	-14.1	41.5
GGTTCCGAAAGGACTACC ((((((....)))..)))	-15.3	36.1
GGTTCCGAAAGGAGGACC ((((((....)))..)))	-18.8	38.1
GGTTCCGAAAGGAGTACC ((((((....)))..)))	-21	38.9
GGTTCCGAAAGGATCACC ((((((....)))..)))	-14.7	33.1
GGTTCGCGAAAGCGACC (((.(((....))))))	-14.9	61.7
GGTTCGGGAAACCGGACC (((.(((....))).)))	-39.5	58.3
GGTTCGGGAAACCGGATC (.(.(((....))).).)	-18.3	38.2
GGTTCTCCGAAAGGAACC (((..(((....))))))	-20.8	42.9
GGTTCTCGAAAGAGTACC (((.(((....))).)))	-26.1	46.7
GGTTCTGGAAACAAAACC ((((.((....)).))))	-16.3	28.5
GGTTCTGGAAACAGAACC (((((((....)))))))	-46.5	60.8
GGTTGAACGAAAGTTACC (((..(((....))))))	-13.2	31.1
GGTTGACGAAAGTCCACC (((.(((....))).)))	-32	50.5
GGTTGAGGAAACTCAACC (((((((....)))))))	-40.1	60.7
GGTTGAGGAAACTCGACC (((.(((....))).)))	-44.2	51.5
GGTTGCCGAAAGGCACC (((.(((....))))))	-14.5	59
GGTTGCGAAAGCAGAACC ((((((....)))..)))	-19.8	47.5
GGTTGCGAAAGCAGACC ((((((....))).)))	-27.2	51
GGTTGCTCGAAAGAGACC (((..(((....))))))	-13.4	29.6
